Laboratory results from ChEMBL document CHEMBL3124940, “Design, synthesis and biological evaluation of D-ring opened galantamine analogs as multifunctional anti-Alzheimer agents” (Eur J Med Chem, 2014).
Calls of active or inactive are those of the source. The rule behind the calls is not given here.

What was measured:
Rattus norvegicus [1] = experiment: Toxicity in Wistar rat assessed as lipidperoxidation product level in kidney at 6 umol/100 g body weight, ip by fluorometric analysis relative to control; assay type: organism-based; settings: in vivo
Summary of the method: (§1)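 Rats dosed i.p.; tissues taken after 24 h. For GSH/GSSG, tissue homogenized in 11 volumes of 0.2 M sodium phosphate (5 mM EDTA, pH 8.0) plus 4 volumes of 25% metaphosphoric acid and centrifuged 12 000 × g, 4 °C, 30 min; supernatant read photometrically (GSH) or fluorometrically (GSSG). Lipid peroxidation products measured as TBARS in 19-volume ice-cold saline homogenates, fluorometrically.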

Rattus norvegicus [2] = experiment: Toxicity in Wistar rat assessed as total glutathione level in kidney at 6 umol/100 g body weight, ip by fluorometric analysis relative to control; assay type: organism-based; settings: in vivo; summary of the method: as §1
Rattus norvegicus [3] = experiment: Toxicity in Wistar rat assessed as total glutathione level in kidney at 1 umol/100 g body weight, ip by fluorometric analysis relative to control; assay type: organism-based; settings: in vivo; summary of the method: as §1
Rattus norvegicus [4] = experiment: Toxicity in Wistar rat assessed as GSSG level in kidney at 6 umol/100 g body weight, ip by fluorometric analysis relative to control; assay type: organism-based; settings: in vivo; summary of the method: as §1
Rattus norvegicus [5] = experiment: Toxicity in Wistar rat assessed as kidney weight at 6 umol/100 g body weight, ip relative to control; assay type: organism-based; settings: in vivo
Rattus norvegicus [6] = experiment: Toxicity in Wistar rat assessed as kidney weight at 1 umol/100 g body weight, ip relative to control; assay type: organism-based; settings: in vivo
Rattus norvegicus [7] = experiment: Toxicity in Wistar rat assessed as total glutathione level in brain at 6 umol/100 g body weight, ip by fluorometric analysis relative to control; assay type: organism-based; settings: in vivo; summary of the method: as §1
Rattus norvegicus [8] = experiment: Toxicity in Wistar rat assessed as GSSG level in brain at 6 umol/100 g body weight, ip by fluorometric analysis relative to control; assay type: organism-based; settings: in vivo; summary of the method: as §1
Rattus norvegicus [9] = experiment: Toxicity in Wistar rat assessed as GSSG level in brain at 1 umol/100 g body weight, ip by fluorometric analysis relative to control; assay type: organism-based; settings: in vivo; summary of the method: as §1
Rattus norvegicus [10] = experiment: Toxicity in Wistar rat assessed as brain weight at 1 umol/100 g body weight, ip relative to control; assay type: organism-based; settings: in vivo
Rattus norvegicus [11] = experiment: Toxicity in Wistar rat assessed as ethoxyresorufin-O-deethylation activity in liver measured as resorufin level at 1 umol/100 g body weight, ip by fluorometric analysis relative to control; assay type: organism-based; settings: in vivo
Summary of the method: (§2)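 Rats dosed i.p.; after 24 h, liver homogenized 1:3 w/v in 0.1 M sodium phosphate pH 7.4 and centrifuged at 9000 × g, 4 °C, 20 min. Supernatant protein determined by the Biuret method. Ethoxyresorufin-O-deethylation measured fluorometrically as resorufin formed.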

Rattus norvegicus [12] = experiment: Toxicity in Wistar rat assessed as ethoxycoumarin-O-deethylation activity in liver measured as 7-hydroxycoumarin level at 1 umol/100 g body weight, ip by fluorometric analysis relative to control; assay type: organism-based; settings: in vivo
Rattus norvegicus [13] = experiment: Toxicity in Wistar rat assessed as protein content in liver at 1 umol/100 g body weight, ip by Biuret method relative to control; assay type: organism-based; settings: in vivo; summary of the method: as §2
Rattus norvegicus [14] = experiment: Toxicity in Wistar rat assessed as total glutathione level in liver at 6 umol/100 g body weight, ip by fluorometric analysis relative to control; assay type: organism-based; settings: in vivo
Summary of the method: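 Rats were dosed, killed 24 h later, and liver and other tissues were taken. Samples were homogenized in 11 vol 0.2 M sodium phosphate (5 mM EDTA, pH 8.0) plus 4 vol 25% metaphosphoric acid, then spun at 12 000 × g, 4 °C, 30 min. GSH was read photometrically and GSSG fluorometrically in the supernatant, alongside total glutathione.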

Rattus norvegicus [15] = experiment: Toxicity in Wistar rat assessed as total glutathione level in liver at 1 umol/100 g body weight, ip by fluorometric analysis relative to control; assay type: organism-based; settings: in vivo; summary of the method: as §1
Rattus norvegicus [16] = experiment: Toxicity in Wistar rat assessed as GSSG level in liver at 1 umol/100 g body weight, ip by fluorometric analysis relative to control; assay type: organism-based; settings: in vivo; summary of the method: as §1
Rattus norvegicus [17] = experiment: Toxicity in Wistar rat assessed as GSH level in liver at 1 umol/100 g body weight, ip by fluorometric analysis relative to control; assay type: organism-based; settings: in vivo
Rattus norvegicus [18] = experiment: Toxicity in Wistar rat assessed as liver weight at 1 umol/100 g body weight, ip relative to control; assay type: organism-based; settings: in vivo
Rattus norvegicus [19] = experiment: Antialzheimer activity in Wistar rat scopolamine-induced cognition impairment model assessed as decrease in amount of errors plus baits not found during exploration at 1 umol/100 g body weight, ip treated for 5 mins prior to scopolamine-challenge measured after 20 to 120 mins by eight-arm radial maze test; assay type: functional, organism-based
Summary of the method: (§3)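 Female 60-day-old Wistar rats (Han:Wist) trained in an eight-arm radial maze to error-free trials under 60 s on three consecutive days; each animal served as its own control. Test agent given i.p. in saline 5 min before scopolamine (0.05 mg/100 g b. wt., i.p. in saline). Errors plus baits not found after 10 min, and total searching time, recorded before and 20, 60, 120 min after scopolamine; n = 14, mean ± SEM.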

[20] = Induction of nitric oxide release in PBS at 100 uM at pH 7.4 after 24 hrs by Griess method relative to control; assay type: physicochemical; settings: buffer, pH 7.4, 24 h
Summary of the method: (§4)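 Test compound at 100 µM in phosphate buffer pH 7.4, alone or with 90 µL rat serum added, incubated 37 °C for 24 h. Griess reagent added, then 30 min at 37 °C with gentle shaking; absorbance read at 540 nm and blank-corrected. Nitrite quantified against an NaNO2 calibration curve and expressed as % of a theoretical 1 mol NO per mol nitrate; n = 3.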

[21] = Induction of nitric oxide release in PBS at 100 uM at pH 7.4 after 24 hrs by Griess method in presence of rat serum; assay type: physicochemical; settings: pH 7.4, 24 h; summary of the method: as §4
[22] = target: Amyloid-beta precursor protein (Homo sapiens) (UniProt P05067); experiment: Inhibition of amyloid beta (1 to 42) aggregation (unknown origin) at 50 uM after 1 hr by thioflavin T fluorescence assay relative to control
Sequence of Amyloid-beta precursor protein (Homo sapiens) (P05067 whole entry): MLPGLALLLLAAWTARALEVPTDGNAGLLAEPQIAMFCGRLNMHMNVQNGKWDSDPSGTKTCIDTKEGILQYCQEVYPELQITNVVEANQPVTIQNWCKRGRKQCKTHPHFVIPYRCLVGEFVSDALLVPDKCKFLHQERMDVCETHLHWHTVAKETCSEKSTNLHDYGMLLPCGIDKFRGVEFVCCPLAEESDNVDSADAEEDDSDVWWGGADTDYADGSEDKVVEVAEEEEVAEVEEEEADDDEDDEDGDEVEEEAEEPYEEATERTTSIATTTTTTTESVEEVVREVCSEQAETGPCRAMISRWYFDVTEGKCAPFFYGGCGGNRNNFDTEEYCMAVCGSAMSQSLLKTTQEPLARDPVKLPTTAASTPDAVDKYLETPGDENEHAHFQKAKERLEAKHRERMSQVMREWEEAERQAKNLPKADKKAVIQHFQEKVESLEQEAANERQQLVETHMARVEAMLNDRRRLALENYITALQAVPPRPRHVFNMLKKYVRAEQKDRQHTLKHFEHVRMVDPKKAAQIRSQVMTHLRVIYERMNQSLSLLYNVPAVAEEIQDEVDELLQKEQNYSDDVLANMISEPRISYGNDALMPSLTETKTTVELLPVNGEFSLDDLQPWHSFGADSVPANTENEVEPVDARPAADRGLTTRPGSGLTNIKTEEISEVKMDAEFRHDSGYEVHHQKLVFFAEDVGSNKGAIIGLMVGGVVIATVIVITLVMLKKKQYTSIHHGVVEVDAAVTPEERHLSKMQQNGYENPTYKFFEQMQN
Summary of the method: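 Aβ42 stock (200 µM in DMSO) centrifuged 12,000 rpm for 10 min; supernatant used. Compound (2 µL of 0.2–4.0 mM DMSO stock) and 2 µL Aβ42 stock added to 76 µL PBS pH 7.4, incubated 1 h at room temperature. 80 µL of 5 µM ThT in 50 mM glycine-NaOH pH 8.5 then added; fluorescence read at excitation 430 nm, emission 488 nm.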

PC-12 = experiment: Neuroprotective activity in rat PC12 cells assessed as decrease in amyloid beta (1 to 42)-induced cytotoxicity after 24 hrs by MTT assay; assay type: functional, cell-based
Summary of the method: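 PC12 cells in F-12 with 10% FBS at 37 °C, 5% CO2, plated at 2000 cells/well and grown 24 h. Compound added (final 0.008–10 µM, DMSO below 0.5%) with Aβ42 (final 5 µM), 24 h at 37 °C. Aβ42 prepared by HFIP treatment, dried, taken up to 100 µM in F-12 and held 4 °C for 24 h. MTT for 4 h, DMSO solubilization, read at 540 nm; reported as % of control, three independent trials, mean ± SEM.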

Rattus norvegicus [23] = experiment: Antialzheimer activity in Wistar rat scopolamine-induced cognition impairment model assessed as total exploration time at 1 umol/100 g body weight, ip treated for 5 mins prior to scopolamine-challenge by eight-arm radial maze test relative to control; assay type: functional; summary of the method: as §3

With `COc1ccc2c(c1)oc1cccc(CN(C(=O)CCO[N+](=O)[O-])C(C)C)c12` the Activity (Rattus norvegicus [1]) was 96.2 nmol/g, the Activity (Rattus norvegicus [2]) was 1800 µg/g and the Activity (Rattus norvegicus [3]) was 1783 µg/g. The Activity (Rattus norvegicus [4]) was 159 µg/g, the Activity (Rattus norvegicus [5]) was 0.84 g and the Activity (Rattus norvegicus [6]) was 0.93 g. The Activity (Rattus norvegicus [7]) was 830 µg/g, the Activity (Rattus norvegicus [8]) was 79.1 µg/g and the Activity (Rattus norvegicus [9]) was 84.8 µg/g. For the same compound, the Activity (Rattus norvegicus [10]) was 1.95 g, the Activity (Rattus norvegicus [11]) was 114 pmol/mg/min and the Activity (Rattus norvegicus [12]) was 187 pmol/mg/min. For the same compound, the Activity (Rattus norvegicus [13]) was 66.4 mg/mL, the Activity (Rattus norvegicus [14]) was 3320 µg/g and the Activity (Rattus norvegicus [15]) was 3365 µg/g. The Activity (Rattus norvegicus [16]) was 411 µg/g, the Activity (Rattus norvegicus [17]) was 2542 µg/g and the Activity (Rattus norvegicus [18]) was 7.6 g. For the same compound, the Activity (Rattus norvegicus [19]) was “Active”, the Activity [20] was 4.8% and the Activity [21] was “Active”. The inhibition [22] was 19%, the Activity (PC-12) was “Dose-dependent effect” and the Time (Rattus norvegicus [23]) was 175 s.
